Data published in ChEMBL document CHEMBL1134284, “The biological effects of structural variation at the meta position of the aromatic rings and at the end of the alkenyl chain in the alkenyldiarylmethane series of non-nucleoside reverse transcriptase inhibitors” (J Med Chem, 2001).

Assays:
CEM-SS [1] = experiment: Inhibitory concentration for cytopathicity of HIV-1RF in CEM-SS cells; Not active; format: functional, cell-based, Homo sapiens
Outline: (§1)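 CEM-SS cells kept in RPMI 1640 with 10% heat-inactivated FBS, 2 mM glutamine, penicillin/streptomycin. Microtiter assay with cytopathic HIV-1 RF, or mock infection for toxicity. Viability read by MTS/phenazine ethosulfate reduction (absorbance 490 nm) 6 days after infection. […] Triplicate.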

CEM-SS [2] = experiment: Concentration required for cytotoxicity against mock infected CEM-SS cells; format: functional; details: Homo sapiens; outline: as §1
[3] = molecular target: Human immunodeficiency virus type 1 reverse transcriptase (Human immunodeficiency virus 1, UniProt Q72547); experiment: Inhibitory activity against HIV-1 Reverse Transcriptase with rCdG as the template primer
Outline: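 Cell-free assay with purified recombinant HIV-1 RT (p66/p51 dimer). Activity measured as [32P]GTP incorporation into the poly(rC)/oligo(dG) homopolymer template/primer. IC50 is reported as inhibition of enzyme activity.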

[4] = system: Human immunodeficiency virus type 1 (RF/HAT ISOLATE); experiment: Inhibitory concentration for cytopathicity of HIV-1RF in CEM-SS cells; format: functional, organism-based; details: Human immunodeficiency virus 1, RF; outline: as §1
[5] = Ratio of CC50/EC50 was determined; format: cell-based; details: human, CEM-SS cells; read-out: TI
Outline: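 HIV-1 RF–infected CEM-SS cells (RPMI 1640, 10% heat-inactivated FBS, 2 mM glutamine, penicillin/streptomycin), plus mock-infected CEM-SS in parallel. Cell killing and viability were read by MTS/phenazine ethosulfate reduction at 490 nm 6 days after infection. […] Index = CC50 ÷ EC50. Triplicate tests.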

SMILES | EC50 (CEM-SS [1]) | CC50 (CEM-SS [2]) | IC50 [3] | EC50 [4] | selectivity ratio [5]
COC(=O)c1cc(C(=CCCNC(=O)OCC(C)C)c2cc(Cl)c(OC)c(C(=O)OC)c2)cc(Cl)c1OC | Not Active | 17.2 µM | 65.4 µM | – | –
COC(=O)c1cc(C(=CCCCC(=O)OC(C)C)c2cc(Cl)c(OC)c(C(=O)OC)c2)cc(Cl)c1OC | – | 36.1 µM | > 100 µM | 0.84 µM | 42.9
COC(=O)CCCC=C(c1cc(F)c(OC)c(C(=O)OC)c1)c1cc(F)c(OC)c(C(=O)OC)c1 | – | 68.3 µM | – | 1.9 µM | 36
COC(=O)c1cc(C(=CCCN2CCOC2=O)c2cc(Br)c(OC)c(C(=O)OC)c2)cc(Br)c1OC | – | 1.95 µM | 0.499 µM | 0.02 µM | 104
CCCOC(=O)CCCC=C(c1cc(C)c(OC)c(C(=O)OC)c1)c1cc(C)c(OC)c(C(=O)OC)c1 | – | 5.4 µM | 29.7 µM | 1.29 µM | 4.2
CCCCCC=C(c1cc(Cl)c(OC)c(C(=O)OC)c1)c1cc(Cl)c(OC)c(C(=O)OC)c1 | – | > 29.1 µM | – | 16 µM | > 1.8
COC(=O)NCCC=C(c1cc(Br)c(OC)c(C(=O)OC)c1)c1cc(Br)c(OC)c(C(=O)OC)c1 | – | 8.1 µM | 2.39 µM | 0.2 µM | 40.5
CCCCCC=C(c1cc(F)c(OC)c(C(=O)OC)c1)c1cc(F)c(OC)c(C(=O)OC)c1 | – | 13.4 µM | – | – | –
COC(=O)c1cc(C(=CCCCc2ccccc2)c2cc(Cl)c(OC)c(C(=O)OC)c2)cc(Cl)c1OC | – | > 200 µM | > 100 µM | 1.7 µM | > 43
COC(=O)NCCC=C(c1cc(C)c(OC)c(C(=O)OC)c1)c1cc(C)c(OC)c(C(=O)OC)c1 | – | 12.4 µM | 4.93 µM | 0.21 µM | 59
CCSC(=O)CCCC=C(c1cc(Cl)c(OC)c(C(=O)OC)c1)c1cc(Cl)c(OC)c(C(=O)OC)c1 | – | 12.6 µM | – | 3.95 µM | 3.2
CCCCCC=C(c1cc(C)c(OC)c(C(=O)OC)c1)c1cc(C)c(OC)c(C(=O)OC)c1 | – | 17.2 µM | 1 µM | 6.8 µM | 2.5
COC(=O)c1cc(C(=CCCCC(=O)N2CCCCC2)c2cc(Cl)c(OC)c(C(=O)OC)c2)cc(Cl)c1OC | Not Active | 3.59 µM | > 100 µM | – | –
COC(=O)c1cc(C(=CCCCC(=O)N(C)C)c2cc(C)c(OC)c(C(=O)OC)c2)cc(C)c1OC | – | 7.4 µM | 5.65 µM | 1.51 µM | 4.91
CCOC(=O)NCCC=C(c1cc(C)c(OC)c(C(=O)OC)c1)c1cc(C)c(OC)c(C(=O)OC)c1 | – | 3.59 µM | 0.016 µM | 0.67 µM | 5.34
COC(=O)c1cc(C(=CCCCC(=O)OC(C)C)c2cc(C)c(OC)c(C(=O)OC)c2)cc(C)c1OC | Not Active | 4.32 µM | 60.4 µM | – | –
COC(=O)c1cc(C(=CCCNC(=O)OCC(C)C)c2cc(C)c(OC)c(C(=O)OC)c2)cc(C)c1OC | – | 5.13 µM | 2.95 µM | 0.76 µM | 6.73
COC(=O)c1cc(C(=CCCCC(=O)N2CCCCC2)c2cc(C)c(OC)c(C(=O)OC)c2)cc(C)c1OC | – | 14.7 µM | 7.12 µM | 5.37 µM | 2.74
COC(=O)c1cc(C(=CCCCC(=O)OCC[Si](C)(C)C)c2cc(C)c(OC)c(C(=O)OC)c2)cc(C)c1OC | – | > 200 µM | > 100 µM | 95.4 µM | > 2.1
CCOC(=O)CCCC=C(c1cc(C)c(OC)c(C(=O)OC)c1)c1cc(C)c(OC)c(C(=O)OC)c1 | – | 8.91 µM | 0.181 µM | 0.03 µM | 297
CCCCCC=C(c1cc(C(=O)OC)c(OC)c(C(F)(F)F)c1)c1cc(C(=O)OC)c(OC)c(C(F)(F)F)c1 | Not Active | 106 µM | – | – | –
COC(=O)c1cc(C(=CCCNC(C)=O)c2cc(Cl)c(OC)c(C(=O)OC)c2)cc(Cl)c1OC | Not Active | 19.1 µM | > 100 µM | – | –
